One may read the fraction unbound as the share of the substance not bound to proteins or other matrix. A word on the logD: it is the decadic logarithm of the distribution of all forms, ionised or not, between an organic phase and buffer at a given pH.

Molecules are shown by their SMILES.

The subject of data set [1] is Brain. The data set can be described thus: Biodistribution in iv dosed rhesus monkey brain measured at 90 mins by PET analysis relative to control. Type of data set: ADME, organism-based, Macaca mulatta. As to conditions: in vivo, 1.5 h; call rule not given here. In short, it runs like this:
(§1)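 Baseline scans in rhesus monkey given the [18F] radioligand i.v. (4.6–6.58 mCi; specific activity 1.67–4.18 Ci/μmol at injection). Ketamine 10 mg/kg i.m. induction, then 1.6% isoflurane/98.4% O2, with the head in a stereotaxic frame. microPET Focus 220 scanning for 120 min in 33 frames (30 s–5 min). Regional uptake, including isocontour-delineated cerebellar grey matter, expressed as SUV.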

Data set [2] relates to Plasma. The data set can be described thus: Biodistribution in rhesus monkey plasma at 5.24 mCi, iv after 60 mins by radio-HPLC analysis. Format: ADME, organism-based, Macaca mulatta. As to conditions: in vivo, 1 h. In short, it runs like this:
(§2)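 Single rhesus monkey (7.0 kg) given the radioligand iv (5.24 mCi; 1.4 nmol/kg). Venous blood drawn at 10, 30, 60 and 120 min. Separated plasma analysed by radio-HPLC on a C18 radial-compression column, eluted at 2.0 mL/min with MeOH:H₂O:Et₃N (65:35:0.1). Parent and radiometabolites given as percent of plasma radioactivity; blood-component radioactivity expressed as SUV; decay-corrected.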

The test system of data set [3] is Plasma. The data set can be described thus: Biodistribution in rhesus monkey plasma assessed as radiometabolite [18F]-E level at 5.24 mCi, iv after 60 mins by radio-HPLC analysis. Format: ADME, organism-based, Macaca mulatta. As to conditions: in vivo, 1 h. A digest of the protocol:
as §2

In data set [4] the test system is Plasma. The data set can be described thus: Biodistribution in rhesus monkey plasma assessed as radiometabolite [18F]-D level at 5.24 mCi, iv after 60 mins by radio-HPLC analysis. Type of data set: ADME, organism-based, Macaca mulatta. To be noted: in vivo, 1 h. A digest of the protocol: as §2
For data set [5], the system named is Plasma. The data set can be described thus: Biodistribution in rhesus monkey plasma assessed as radiometabolite [18F]-C level at 5.24 mCi, iv after 60 mins by radio-HPLC analysis. Type of data set: ADME, organism-based, Macaca mulatta. As to conditions: in vivo, 1 h. A digest of the protocol: as §2
Data set [6] relates to Plasma. As to the kind of experiment: Biodistribution in rhesus monkey plasma assessed as radiometabolite [18F]-B level at 5.24 mCi, iv after 60 mins by radio-HPLC analysis. Type of data set: ADME, organism-based, Macaca mulatta. To be noted: in vivo, 1 h. In short, it runs like this:
as §2

The test system of data set [7] is Plasma. The data set can be described thus: Biodistribution in rhesus monkey plasma assessed as radiometabolite [18F]-A level at 5.24 mCi, iv after 60 mins by radio-HPLC analysis. Type of data set: ADME, organism-based, Macaca mulatta. To be noted: in vivo, 1 h. In short, it runs like this: as §2
For data set [8], the system named is Plasma. The data set can be described thus: Biodistribution in rhesus monkey plasma at 5.24 mCi, iv after 2 hrs by radio-HPLC analysis. Format: ADME, organism-based, Macaca mulatta. As to conditions: in vivo. A digest of the protocol:
as §2

The subject of data set [9] is Plasma. As to the kind of experiment: Biodistribution in rhesus monkey plasma at 5.24 mCi, iv measured at 31 mins by radio-HPLC analysis. Format: ADME, organism-based, Macaca mulatta. To be noted: in vivo. In short, it runs like this:
as §2

Data set [10] has as its system Blood. The data set can be described thus: Biodistribution in rhesus monkey whole blood at 5.24 mCi, iv up to 150 mins by radio-HPLC analysis. Format: ADME, organism-based, Macaca mulatta. As to conditions: in vivo, 2 h, in the assay text read “120 mins” for “150 mins”. A digest of the protocol:
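Venous blood sampled after iv injection of radioligand (5.24 mCi; 1.4 nmol/kg) in one 7.0 kg rhesus monkey. Whole-blood radioactivity was gamma-counted, decay-corrected and expressed as SUV.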

Data set [11] is described as follows: Fraction unbound in human plasma by radio-HPLC analysis. Type of data set: ADME, cell-free.
Data set [12] can be described thus: Fraction unbound in rhesus monkey plasma by radio-HPLC analysis. Format: ADME, cell-free, Macaca mulatta.
The nature of data set [13]: Metabolic stability in rhesus monkey plasma assessed as compound remaining after 30 mins by radio-HPLC analysis. Type of data set: ADME, cell-free, Macaca mulatta. To be noted: read-out: Stability. A digest of the protocol: (§3)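 Radioligand incubated in rhesus monkey whole blood or plasma at room temperature for at least 30 min. Blood lysed with water for 30 s; samples deproteinized with MeCN and spun at 10,000 g. Supernatants analysed by radio-HPLC; precipitates counted to give extraction efficiency. Percent unchanged parent divided by radiochemical purity.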

The nature of data set [14]: Metabolic stability in rhesus monkey whole blood assessed as compound remaining after 30 mins by radio-HPLC analysis. Type of data set: ADME, tissue-based, Macaca mulatta. To be noted: read-out: Stability. A digest of the protocol:
as §3

The nature of data set [15]: Biodistribution in iv dosed rhesus monkey skull by PET analysis. Format: ADME, organism-based, Macaca mulatta. As to conditions: in vivo. A digest of the protocol:
(§4)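 Baseline brain PET in rhesus monkey: radioligand given intravenously (4.6–6.58 mCi; specific activity 1.67–4.18 Ci/μmol at injection). Ketamine induction (10 mg/kg, i.m.), then 1.6% isoflurane in O₂; head held in a stereotaxic frame. Scan run 120 min in 33 frames (30 s–5 min). Regional uptake taken from regions of interest, cerebellar grey matter delineated by isocontour, expressed as SUV; decay-corrected.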

For data set [16], the system named is Brain. The data set can be described thus: Biodistribution in iv dosed rhesus monkey brain administered 30 mins prior to […]-challenge by PET analysis. As to conditions: in vivo, 0.5 h, in the assay text read “mGluR5 ligand” for “mGluR1 ligand”. Format: ADME, organism-based, Macaca mulatta. A digest of the protocol: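 Third rhesus monkey (8.1 kg): the mGluR5-selective ligand MTEP (5 mg/kg) given i.v. 30 min after the i.v. [18F] radioligand. Anesthesia was ketamine then isoflurane, with the head in a stereotaxic frame. A 120-min microPET acquisition in 33 frames was run, and regional washout expressed as SUV.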

Data set [17] deals with Brain. The data set can be described thus: Biodistribution in iv dosed rhesus monkey brain administered 30 mins prior to mGluR1 antagonist JNJ-16259685-challenge by PET analysis. As to conditions: in vivo, 0.5 h. Type of data set: organism-based, Macaca mulatta. In short, it runs like this:
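Displacement challenge in a second rhesus monkey: JNJ-16259685 (3 mg/kg) given i.v. 30 min after the i.v. [18F] radioligand injection. Anesthesia was ketamine 10 mg/kg i.m. then 1.6% isoflurane. The brain was scanned with microPET for 120 min in 33 frames, and regional radioactivity expressed as SUV.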

The subject of data set [18] is Brain. As to the kind of experiment: Biodistribution in iv dosed rhesus monkey brain measured up to 120 mins by PET analysis. Type of data set: ADME, organism-based, Macaca mulatta. As to conditions: in vivo, 2 h. A digest of the protocol:
as §1

In data set [19] the test system is Brain. As to the kind of experiment: Biodistribution in iv dosed rhesus monkey brain administered 5 mins post mGluR1 antagonist JNJ-16259685-challenge by PET analysis. Type of data set: organism-based, Macaca mulatta. As to conditions: in vivo. In short, it runs like this: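 Receptor preblock in the baseline monkey on a separate day: JNJ-16259685 (3 mg/kg) given i.v. 5 min before the i.v. [18F] radioligand (4.6–6.58 mCi). Under ketamine/isoflurane anesthesia in a stereotaxic frame, the brain was scanned with microPET for 120 min in 33 frames. Regional time–activity curves expressed as SUV.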

Data set [20] is described as follows: Biodistribution in iv dosed rhesus monkey cerebellum measured at 2 hrs by PET analysis. Format: ADME, organism-based, Macaca mulatta. As to conditions: in vivo. A digest of the protocol:
as §4

A short description of data set [21]: Biodistribution in iv dosed rhesus monkey cerebellum measured at 90 mins by PET analysis. Type of data set: ADME, organism-based, Macaca mulatta. As to conditions: in vivo, 1.5 h. In short, it runs like this: as §4
Data set [22] is described as follows: Biodistribution in iv dosed rhesus monkey anterior cingulate by PET analysis. Type of data set: ADME, organism-based, Macaca mulatta. As to conditions: in vivo. In short, it runs like this:
as §1

Data set [23] in a line: Biodistribution in iv dosed rhesus monkey putamen by PET analysis. As to conditions: in vivo. Format: ADME, organism-based, Macaca mulatta. In short, it runs like this:
as §4

Data set [24] concerns Hippocampus. The data set can be described thus: Biodistribution in iv dosed rhesus monkey hippocampus by PET analysis. Type of data set: ADME, organism-based, Macaca mulatta. As to conditions: in vivo. In short, it runs like this:
as §4

Data set [25] can be described thus: Biodistribution in iv dosed rhesus monkey frontal cortex by PET analysis. Format: ADME, organism-based, Macaca mulatta. To be noted: in vivo. A digest of the protocol: as §4
Data set [26] can be described thus: Biodistribution in iv dosed rhesus monkey thalamus by PET analysis. Type of data set: ADME, organism-based, Macaca mulatta. To be noted: in vivo. In short, it runs like this: as §4
Data set [27] is described as follows: Octanol-sodium phosphate buffer distribution coefficient, log D of the compound at pH 7.4. Format: physicochemical. In short, it runs like this: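 Measured LogD of the [18F]-labelled compound: distribution between n-octanol and 0.15 M sodium phosphate buffer, pH 7.4; n = 6.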
A short description of data set [28]: Biodistribution in iv dosed rhesus monkey cerebellum measured at 12 mins by PET analysis. Format: ADME, organism-based, Macaca mulatta. As to conditions: in vivo, 0.2 h. In short, it runs like this: as §4

Turning to `CC(C)Nc1cc(-c2csc(N(C)C(=O)c3ccc([18F])cc3)n2)ncn1`, the Drug uptake in data set [1] was found to be 17%.

With `CNc1cc(-c2csc(N(C)C(=O)c3ccc([18F])cc3)n2)ncn1`, the Drug uptake in [2] turned out to be 26%; in [3] it was 21%; in data set [4], 1%; in data set [5], 10%; in data set [6], 23%; in data set [7], 19%. In addition, the Drug uptake result in data set [8] is on record as “Active”; in [9] it was 31%; in data set [10] it was “Active”; in [15], “Not Active”; in data set [16], “Active”; in data set [17], “Active”. Further, the Drug uptake result in data set [18] and in data set [19] was “Active” each time. Moreover, the values for the fraction unbound in [11] and in data set [12] were 0.0114 and 0.0123, respectively. Moreover, the remaining at 0.5 h came to 98.9% in data set [13] and 98.1% in data set [14]. The SUV in data set [20] was 2.8; in data set [21] it was 3.32; in data set [22] it was 2.4; in data set [23], 2.5; in data set [24] it was 2.5; in data set [25], 2.7. In addition, the results for the SUV in data set [26] and in data set [28] were 2.9 and 5.3, respectively. The logD in data set [27] was 2.52.

Source of the values: ChEMBL document CHEMBL3085643, “Synthesis and evaluation in monkey of [(18)F]4-fluoro-N-methyl-N-(4-(6-(methylamino)pyrimidin-4-yl)thiazol-2-yl)benzamide ([(18)F]FIMX): a promising radioligand for PET imaging of brain metabotropic glutamate receptor 1 (mGluR1)” (J Med Chem, 2013).
